The list is not random: actives were taken first. Their share in the collection is about 2.7%.
pPAFAH inh: inhibitors of human plasma PAF acetylhydrolase (pPAFAH). Q13093. inhibition, % at 3.39 µM. recombinant pPAFAH, FP-rhodamine probe fluorescence polarization. AID 463082. 1.5% of 330,000 active;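 active = inhibition above the mean inhibition across the screen plus 3 SD, cut at about 25% in these data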;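 note: inhibitors block binding of the rhodamine activity-based probe so polarization drops; 0% = enzyme with DMSO and 100% = wells lacking pPAFAH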
ASAP1 inh: blocks human ASAP1-stimulated Arf1 GTP hydrolysis; Q9ULH1; inhibition, % at 16.5 µM; GDP FP detection; 0.19% of 360,000 active; AID 624377; in the data active = inhibition above about 25%;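 note: 0% = vehicle with enzyme and substrate and 100% = no enzyme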
PAFAH2 inh: PAFAH2 (human) inhibition; inhibition, % at 3.39 µM; Q99487; recombinant PAFAH2, FP-rhodamine activity probe, fluorescence polarization; 0.99% of 340,000 active;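 active = inhibition above the mean over all tested compounds plus 3 SD, cut at about 30% in these data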;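 note: inhibitors block probe labeling of enzyme so polarization drops; 0% = enzyme with DMSO and 100% = wells lacking PAFAH2 protein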
ARFGAP1 inhibitor: inhibitors of rat ARFGAP1; Q62848; Arfgap1-stimulated ARF1 GTP hydrolysis, GDP FP detection; inhibition, % at 16.5 µM; 0.26% of 360,000 active;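 active = inhibition above a per-plate limit, mean inhibition of low control wells plus 3 SD, cut at about 25% in these data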;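 note: 0% = DMSO wells with enzyme and 100% = wells lacking Arfgap1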
Target sequence (Q62848 1-136 limits assumed): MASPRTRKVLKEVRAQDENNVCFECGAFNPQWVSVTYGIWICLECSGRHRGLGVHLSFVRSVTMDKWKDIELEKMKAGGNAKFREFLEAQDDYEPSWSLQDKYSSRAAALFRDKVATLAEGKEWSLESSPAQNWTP
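Replicates: Single well per compound | Assay system: Truncated rat Arfgap1 GAP domain | Control set: No-Arfgap1 wells (100%) versus DMSO full-reaction wells (0%) | Times: Enzyme reaction 120 min at 25 °C after 20 min preincubation | Reagent: Human ARF1(Δ1-17)-GTP substrate | Measured by: Tracer-displacement fluorescence polarization with EDTA stop, 620/688 nm | Measure: Percent inhibition of Arfgap1-stimulated GTP hydrolysis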
PAFAH1B3 inh: inhibitors of human PAFAH1B3 | 0.28% of 340,000 active | recombinant PAFAH1B3, FP-rhodamine probe, fluorescence polarization | Q15102 | AID 492972 | inhibition, % at 3.39 µM;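 active = inhibition above the screen-wide average of all tested compounds plus 3 SD, cut at about 25% in these data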;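 note: 0% = enzyme with DMSO only and 100% = wells lacking PAFAH1B3 protein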
Target sequence (Q15102 whole entry, looked up): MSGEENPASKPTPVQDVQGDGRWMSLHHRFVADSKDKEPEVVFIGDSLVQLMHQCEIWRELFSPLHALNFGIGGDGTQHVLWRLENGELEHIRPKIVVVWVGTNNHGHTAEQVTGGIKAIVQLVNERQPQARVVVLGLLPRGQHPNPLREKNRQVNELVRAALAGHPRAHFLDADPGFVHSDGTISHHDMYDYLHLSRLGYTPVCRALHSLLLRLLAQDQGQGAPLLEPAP
PAFAH1B2 FP inh: PAFAH1B2 (human) inhibition; recombinant PAFAH1B2, FP-rhodamine activity probe, fluorescence polarization; inhibition, % at 3.39 µM; 1.2% of 340,000 active; AID 492953;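 active = inhibition above the mean of all tested compounds plus 3 SD, cut at about 24% in these data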;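 note: 0% = enzyme with DMSO and 100% = wells lacking PAFAH1B2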
Target sequence (P68402 whole entry, looked up): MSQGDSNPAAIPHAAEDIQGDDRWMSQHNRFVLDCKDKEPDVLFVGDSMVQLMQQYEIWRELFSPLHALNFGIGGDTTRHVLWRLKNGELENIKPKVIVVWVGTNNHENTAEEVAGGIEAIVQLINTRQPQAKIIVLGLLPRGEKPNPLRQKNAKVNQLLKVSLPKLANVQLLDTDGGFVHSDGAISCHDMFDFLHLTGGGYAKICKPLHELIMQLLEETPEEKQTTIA
pPAFAH FP conf: confirmation of human plasma PAF acetylhydrolase (pPAFAH) inhibitors; shares compounds with pPAFAH inh; recombinant pPAFAH, FP-Rh probe fluorescence polarization; inhibition, % at 3.39 µM; 72% of 2,300 active;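 active = mean inhibition of the triplicate above the hit cutoff set for the earlier primary screen, cut at about 25% in these data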;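 note: 0% = enzyme with DMSO and 100% = wells lacking pPAFAH enzyme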
The depositor's hits bear a star; / = no result shown.

SMILES	pPAFAH inh	ASAP1 inh	PAFAH2 inh	ARFGAP1 inhibitor	PAFAH1B3 inh	PAFAH1B2 FP inh	pPAFAH FP conf
COc1cccc2sc3ccc(NCCC4CCCN4C)cc3c(=O)c12 (stereo not drawn)	4	19	3	8	2	6	/
Nc1ccc(O)c2c1C(=O)c1ccccc1C2=O	83*	-8	82*	-22	44*	55*	46*
COC(=O)c1ccc(S(=O)(=O)NCc2ccco2)n1C	4	14	-2	8	10	-1	/
CN(C(=S)NC(=O)C1CC1)c1ccc(O)cc1	61*	-7	-1	13	-2	8	2
O=C(O)CSCC(=O)N(Cc1ccccc1)c1nc(-c2ccccc2)c(-c2ccccc2)s1	54*	-5	-6	-16	3	23	54*
O=c1cc(-c2ccccc2Cl)oc2c(NS(=O)(=O)c3cc(Cl)cc(Cl)c3O)ccc(O)c12	41*	/	12	/	14	13	78*
O=C(/C=C/c1ccc(O)c(O)c1)c1ccc(S(=O)(=O)N2CCCCCC2)cc1	50*	3	8	-2	16	1	89*
O=C(N/N=C/c1ccc([N+](=O)[O-])o1)c1ccc(NS(=O)(=O)c2cccs2)cc1	39*	9	14	0	18	3	12
CCc1ccc(CNC(=O)Cc2ccc(NC(=O)C3=C(C)OCCS3)cc2)cc1	36*	0	10	-13	1	3	20
CN(C)C(=O)NC(Nc1ccc(Cl)cc1Cl)C(Cl)(Cl)Cl (stereo not drawn)	42*	4	9	2	4	1	4
C/C(=N\NC(=O)c1cc(O)ccc1O)c1cccc(NC(=O)c2ccc(Cl)cc2)c1	46*	-10	9	8	18	10	21
CC(C)CNC(=S)NNC(=O)c1csc2c1CCCC2	0	2	-1	0	7	2	/
Oc1ccc(-c2cn3c(n2)SCC3)cc1	1	2	16	4	7	2	/
O=C(c1cc(O)c(O)c([N+](=O)[O-])c1)c1ccccc1F	59*	-4	68*	1	29*	14	81*
c1ccc(-c2csc(CN3CCCCC3)n2)cc1	/	6	4	3	4	3	/
O=C(O)c1ccccc1N/N=C/c1cc(Br)cc(Br)c1O	41*	-5	35*	-2	10	12	62*
Cc1cc(O)ccc1N=Cc1c(C(F)(F)F)[nH][nH]c1=O	74*	-4	27	0	21	16	10
O=C(CCCCCN1C(=O)c2cccc3cccc(c23)C1=O)NCc1cccnc1	49*	4	/	-6	/	/	3
COc1ccc(NC(=O)CSc2sc3c(O)cc(=O)[nH]c3c2C#N)c(OC)c1	36*	2	23	1	13	9	14
CCOCCCNC(=O)c1ccc(N2CCCC2)c(NS(=O)(=O)c2ccc(C)cc2)c1	52*	-8	3	2	3	4	3
COc1ccc(-n2cc(-c3ccccc3)c3c(NCCCN4CCOCC4)ncnc32)cc1	35*	7	-8	-1	-3	4	18
COC(=O)C1=C(C)N(Cc2cccc(C(F)(F)F)c2)C(=NCc2cc(OC)c(OC)c(OC)c2)NC1c1cccc(C(F)(F)F)c1 (stereo not drawn)	/	-2	/	-1	/	/	/
Cc1cc(Cl)ccc1NC(=O)CCC(=O)N/N=C/c1cc([N+](=O)[O-])ccc1O	2	14	6	8	3	3	/
COCCCNC(=O)C[C@H]1C[C@@]2(C(=O)OC)C(=C[C@H](C3CCCC3)O[C@@H]2C)N(Cc2ccccc2)C1=O	/	8	/	-6	/	/	/
COc1cc2cc3c(N)c(C(=O)NCc4ccco4)sc3nc2cc1OC	24	/	0	/	9	-2	/
SMILES	pPAFAH inh	ASAP1 inh	PAFAH2 inh	ARFGAP1 inhibitor	PAFAH1B3 inh	PAFAH1B2 FP inh	pPAFAH FP conf
COc1ccc(C(C)(O)c2nc(-c3ccc(S(C)(=O)=O)cc3)cs2)cc1 (stereo not drawn)	/	5	/	3	/	/	/
Cc1ccc(NC(=O)COC(=O)CCc2c[nH]c(=O)[nH]2)cc1	-5	7	11	-3	4	3	/
CCOC(=O)c1sc(N(Cc2ccccc2)C(=O)CCl)nc1C	-3	0	-5	-4	-6	2	/
CCCCOc1ccc2c(c1)C(=O)c1cc(O)ccc1-2	11	-3	11	11	16	12	/
COc1ccc(-n2cccc2/C=C2\C(=N)N3N=C(c4ccco4)SC3=NC2=O)cc1	47*	6	27	-23	-7	0	63*
COc1cccc2c1C(=O)c1c(O)c3c(c(O)c1C2=O)C[C@@](O)(C(=O)CO)C[C@@H]3O[C@H]1C[C@H](N)[C@@H](O)[C@H](C)O1	60*	/	55*	/	43*	51*	45*
Cc1cc(NS(=O)(=O)c2ccc(Nc3nc(-c4ccc(O)cc4)cs3)cc2)no1	22	11	26	-7	7	8	/
N=C1/C(=C\c2ccc(-c3cccc(C(=O)O)c3)o2)C(=O)N=C2SC=C(c3ccccc3)N12	55*	4	35*	-16	29*	31*	49*
C[C@@H]1CN([C@@H](C)CO)C(=O)c2cc(Br)cnc2O[C@H]1CN(C)C(=O)Nc1ccc(F)cc1	/	19	/	13	/	/	/
CCN(CC)S(=O)(=O)c1cccc(C(=O)N/N=C/c2cccc(O)c2O)c1	41*	8	12	8	4	0	29*
Cc1cc(NC(=O)CSc2sc3c(O)cc(=O)[nH]c3c2C#N)ccc1Br	52*	7	-5	5	9	7	27*
Cc1ccc(C)n1NC(=O)c1ccccc1[N+](=O)[O-]	-5	-6	8	-10	-2	1	/
Cc1nn(-c2cccc(C(F)(F)F)c2)c(Cl)c1/C=N/Nc1cccc(C(=O)O)c1	35*	-3	-1	-6	6	6	35*
Cc1ccccc1NS(=O)(=O)c1ccc(Cl)cc1	10	12	1	9	4	-1	/
NC(=O)c1ccc(-n2nnnc2SCC(=O)c2ccc(O)c(O)c2)cc1	37*	-9	14	-4	16	5	67*
O=C(Nc1ccc2nc(-c3ccco3)c(-c3ccco3)nc2c1)N1CCN(c2ccccn2)CC1	37*	-1	17	-10	20	10	28*
COC(=O)C1=C(C)N(Cc2ccccc2C(F)(F)F)C(=NCc2cccc(C(F)(F)F)c2)NC1c1ccc(F)cc1 (stereo not drawn)	/	9	/	8	/	/	/
CCOc1ccc(NS(=O)(=O)c2ccc(C(=O)NCC(c3ccc(OC)cc3)N3CCOCC3)cc2)cc1 (stereo not drawn)	50*	-8	4	17	-1	3	59*
Cc1ccc(CCNC(=O)CCNS(=O)(=O)c2ccc3c(c2)oc(=O)n3C)cc1	9	2	4	-1	4	6	/
CC(=O)c1ccc(NC(=O)COC(=O)Cc2ccsc2)cc1	10	-14	17	6	8	3	/
